Experimental findings from ChEMBL document CHEMBL1155688, “New pyridinium alkaloids from a marine sponge of the genus Spongia with a human phospholipase A(2) inhibitor profile” (J Nat Prod, 2000) are described below.

Activity calls are given as the source filed them. The calls are words filed in the database; no cut-off is given here.

The nature of data set [1]: Inhibition of bee venom sPLA2. The arrangement: species or system Apis mellifera. Summed up:
(§1)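 Radiometric sPLA2 assay on E. coli CECT 101 membranes labelled by growth for 6–8 h at 37 °C with [3H]oleic acid, then autoclaved. Bee venom or human recombinant synovial enzyme in 100 mM Tris-HCl, 1 mM CaCl2, pH 7.5. Enzyme preincubated 5 min at 37 °C with compound or vehicle, then 15 min with membranes. Stopped with ice-cold BSA and centrifuged. Supernatant radioactivity counted by scintillation. IC50 from at least four concentrations (n = 6). Mean ± SEM.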

In the next data set the test system is Apis mellifera. As to the kind of experiment: Inhibition of bee venom sPLA2 at 10 uM. Summed up: as §1
The nature of data set [2]: Inhibition of human synovial sPLA2. Summed up: as §1
Another data set is filed under the species Rattus norvegicus. The data set can be described thus: Inhibition of rat air pouch sPLA2 at 10 uM. The procedure, abridged: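 sPLA2 source was exudate supernatant from zymosan-injected rat air pouch. Preincubated 5 min at 37 °C with compound or vehicle, then 15 min with autoclaved [3H]oleate-labelled E. coli CECT 101 membranes. Stopped with ice-cold BSA (0.07% w/v final). Released radioactivity in the supernatant counted by scintillation. Mean ± SEM, n = 6.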

The species named for the next data set is Homo sapiens. As to the kind of experiment: Inhibition of human synovial sPLA2 at 10 uM. The procedure, abridged:
(§2)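 Purified enzyme (Naja naja venom, porcine pancreatic, or human recombinant synovial) in 100 mM Tris-HCl, 1 mM CaCl2, pH 7.5, preincubated 5 min at 37 °C with compound or vehicle. Then incubated 15 min with autoclaved E. coli CECT 101 membranes labelled with [3H]oleic acid. Stopped with ice-cold BSA (0.07% w/v final). Supernatant radioactivity counted after centrifugation. Mean ± SEM, n = 6.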

A further data set is filed under the species Sus scrofa. As to the kind of experiment: Inhibition of pig pancreas sPLA2 at 10 uM. The procedure, abridged: as §2
Data set [3] can be described thus: Cytotoxicity against human neutrophils up to 10 uM by MTT assay. The class given is cell-based. The settings on record: neutrophil. The procedure, abridged:
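Viability of human neutrophils assessed by mitochondrial reduction of MTT to formazan.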

A further data set has as its system Naja naja. As to the kind of experiment: Inhibition of Naja naja sPLA2 at 10 uM. Summed up: as §2
The test system of the next data set is RAW264.7. The data set can be described thus: Inhibition of cPLA2 in mouse RAW264.7 cells. The class given is cell-based. Summed up: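 Enzyme was the cytosolic fraction of murine RAW 264.7 cells. Substrate was 1-palmitoyl-2-[14C]arachidonyl-phosphatidylcholine. Compound in methanol (<1% final) added before the enzyme, then 60 min at 37 °C. Stopped with isopropanol-heptane-0.5 M H2SO4 (10:5:1). Released arachidonate in the heptane phase was cleaned on silica gel and counted.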

`CC1=C(CC/C(C)=C/CCC2=CC[C@H](C3=CC(=O)OC3O)O[C@@H]2O)C(C)(C)CCC1` (some centres not stated) [MANOLIDE]: the IC50 in data set [1] worked out at 7.5 µM; in [2], 3.9 µM. Also, the inhibition in the data set on Apis mellifera stood at 62.5%; in the data set listed under Rattus norvegicus, 38.4%; in the data set filed under Homo sapiens, 93.2%; in the data set listed under Sus scrofa, 32.3%.

On to `C[C@]1(CO)CCC[C@]2(C)[C@H]3CC[C@@H]4C=C(CC(=O)O)C(=O)C[C@H]4[C@]3(C)CC[C@H]12` [PETROSASPONGIOLIDE K], for which the inhibition stood at 37.1% in the data set with Apis mellifera; 18.8% in the data set filed under Rattus norvegicus; 34.4% in the data set listed under Homo sapiens; 1.3% in the data set with Naja naja; 14.3% in the data set filed under Sus scrofa. The Activity entry in data set [3] is “Not Active”.

`C[C@]1(CO)CCC[C@]2(C)[C@H]3CC[C@@H]4C(O)O[C@@H](C5=CC(=O)OC5O)C[C@H]4[C@]3(C)CC[C@H]12` (some centres not stated) [PETROSASPONGIOLIDE P]: the inhibition in the data set with Apis mellifera turned out to be 5.4%; in the data set filed under Rattus norvegicus, 25.6%; in the data set filed under Homo sapiens, 87.2%; in the data set on Naja naja it was 8.7%; in the data set filed under Sus scrofa, 19.5%. In addition, 5.8 µM corresponded to half-maximal inhibition in [2] (IC50). The Activity result in data set [3] is “Not Active”.

As for `CC1(C)CCC[C@@]2(C)C1CC[C@@]1(C)c3cc[n+](CC(=O)O)cc3CCC21.[Cl-]` (some centres not stated) [SPONGIDINE A], in the data set on RAW264.7, the outcome was inactive. Further, the inhibition was determined as 33.1% in the data set on Apis mellifera; 17.1% in the data set filed under Rattus norvegicus; 40.1% in the data set listed under Homo sapiens; 0.5% with Naja naja; 18% in the data set filed under Sus scrofa. The Activity entry in data set [3] was “Not Active”.

With `CC(=O)OC[C@@]1(C)CCC[C@@]2(C)C1CC[C@@]1(C)c3cc[n+](CC(=O)O)cc3CCC21` (some centres not stated) [SPONGIDINE B], in the data set on RAW264.7, the result was inactive. Also, the inhibition came out at 32.2% with Apis mellifera; 17.9% in the data set filed under Rattus norvegicus; 34.6% in the data set listed under Homo sapiens; 0.4% in the data set on Naja naja; 14.2% in the data set listed under Sus scrofa. Besides, the Activity entry in data set [3] is recorded as “Not Active”.

In the case of `CC1(C)CCC[C@@]2(C)C1CC[C@@]1(C)c3cc(CCC(=O)O)[n+](CC(=O)O)cc3CCC21.[Cl-]` (some centres not stated) [SPONGIDINE C], the result in the data set with RAW264.7 was inactive. For the same compound, the inhibition is 36.2% with Apis mellifera; 30.9% in the data set listed under Rattus norvegicus; 40.4% in the data set filed under Homo sapiens; 3.1% with Naja naja; 9.1% in the data set filed under Sus scrofa. The Activity entry in data set [3] is “Not Active”.

With `CC1(C)CCC[C@@]2(C)C1CC[C@@]1(C)c3cc[n+](CCS(=O)(=O)O)cc3CCC21` (some centres not stated) [SPONGIDINE D], in the data set on RAW264.7, the outcome was inactive. The inhibition with Apis mellifera came out at 37.6%; in the data set filed under Rattus norvegicus, 19.6%; in the data set filed under Homo sapiens, 48.2%; in the data set with Naja naja it was 0%; in the data set listed under Sus scrofa, 7.6%. The Activity entry in data set [3] is “Not Active”.
